Data taken from ChEMBL document CHEMBL4196006, “Aryl thiosemicarbazones for the treatment of trypanosomatidic infections” (Eur J Med Chem, 2018).
One block for each compound: values may come before it. Activity calls are given as the source filed them. The rule behind the calls is not given here.

How the values were obtained:
[1] = Cytotoxicity against human THP1 cells assessed as decrease in viable cells after 72 hrs by MTT assay; format: cell-based, THP-1; details: THP1 cells
In short: (§1)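 THP-1-derived macrophages exposed to compounds for 72 h, tested at 100 μM or in dose-response; viability read by MTT colorimetric assay.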

[2] = test system: Leishmania infantum; test: Antileishmanial activity against Leishmania infantum amastigote form after 72 hrs by steady-Glo reagent based assay; format: functional, organism-based
In short: (§2)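 Intramacrophage L. infantum amastigotes in THP-1-derived macrophages, tested at 50 μM or in dose-response. Plates held 72 h at 37 °C, 5% CO2. Medium was replaced by PBS, macrophages lysed, and parasites read by Steady-Glo luminescence. High-content imaging gave host cell number, infection ratio (infected/total cells) and parasites per infected cell. Values are means of at least two independent experiments.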

[3] = target: Cytochrome P450 2C9 (Homo sapiens, UniProt P11712); test: Inhibition of human microsomal CYP2C9 expressed in baculovirus infected BTI-TN-5B1-4 cells incubated for 30 mins by luciferase assay
[4] = test system: Leishmania infantum; test: Antileishmanial activity against Leishmania infantum amastigote form; format: functional, organism-based; in short: as §2
[5] = Cytotoxicity against human U2OS cells assessed as decrease in viable cells after 72 hrs by cell number count in anti-T. cruzi high content imaging assay; details: U2OS cells
[6] = target: CYP2C9 (Homo sapiens, UniProt P11712); test: Inhibition of human microsomal CYP2C9 expressed in baculovirus infected BTI-TN-5B1-4 cells at 10 uM incubated for 30 mins by luciferase assay relative to control; format: ADME
In short: (§3)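 CYP1A2, 2C9, 2C19, 2D6 and 3A4 in microsomes from baculovirus-infected insect cells, each with a P450-Glo luminogenic substrate. Inhibition read as loss of light; single-point at 10 μM, triplicate.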

[7] = target: Aurora kinase B (Homo sapiens, UniProt Q96GD4); test: Inhibition of recombinant full-length human aurora B kinase expressed in baculovirus system at 10 uM using MBP as substrate incubated for 45 mins by ADP-glo kinase assay; details: probe MBP
In short: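 Aurora B activity measured as ADP formation via coupled luciferase ADP-Glo luminescence; single-point at 10 μM, triplicate.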

[8] = test system: Trypanosoma brucei; test: Potentiation of methotrexate-induced antitrypanosomal activity against Trypanosoma brucei Lister 427 bloodstream form at 10 uM after 72 hrs by resazurin dye-based assay; format: functional
[9] = test system: Leishmania infantum; test: Antileishmanial activity against Leishmania infantum amastigote form assessed as parasite growth inhibition at 50 uM after 72 hrs by steady-Glo reagent based assay relative to control; format: functional; details: read-out: GI; in short: as §2
[10] = target: T1, Pteridine reductase 1 (Leishmania major) (UniProt Q01782); test: Inhibition of Leishmania major PTR1 at 50 uM using H2B as substrate in presence of NADPH by photometric analysis relative to control
T1 sequence (whole entry): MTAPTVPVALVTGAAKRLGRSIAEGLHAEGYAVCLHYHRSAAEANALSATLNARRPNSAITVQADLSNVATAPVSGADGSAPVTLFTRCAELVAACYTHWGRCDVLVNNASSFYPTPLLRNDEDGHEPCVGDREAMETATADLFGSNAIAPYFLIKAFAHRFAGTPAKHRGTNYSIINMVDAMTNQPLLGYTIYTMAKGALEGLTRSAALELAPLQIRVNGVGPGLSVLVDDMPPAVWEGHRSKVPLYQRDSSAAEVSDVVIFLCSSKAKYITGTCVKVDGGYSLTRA

[11] = test system: Trypanosoma cruzi; test: Antitrypanosomal activity against Trypanosoma cruzi amastigote form infected in human U2OS cells assessed as parasite growth inhibition at 50 uM after 72 hrs relative to control; format: functional; details: read-out: GI
In short: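 U2OS monolayers grown for 24 h, then infected with tissue-derived trypomastigotes of T. cruzi Y strain. Compounds were added 24 h after infection at 50 μM (single-point) or in dose-response, with 72 h exposure. Plates were fixed, stained and analysed by high-content imaging; activity was normalized to infected and non-infected controls. Means of at least two experiments; benznidazole as reference.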

[12] = target: CYP3A4 (Homo sapiens, UniProt P08684); test: Inhibition of human microsomal CYP3A4 expressed in baculovirus infected BTI-TN-5B1-4 cells at 10 uM incubated for 30 mins by luciferase assay relative to control; format: ADME; in short: as §3
[13] = test system: Trypanosoma brucei; test: Potentiation of methotrexate-induced antitrypanosomal activity against Trypanosoma brucei Lister 427 bloodstream form at 10 uM after 72 hrs by resazurin dye-based assay relative to control; format: functional
[14] = Cytotoxicity against human THP1 cells assessed as viable cells at 100 uM after 72 hrs by MTT assay relative to control; format: cell-based, THP-1; details: read-out: Activity; in short: as §1
[15] = test system: Trypanosoma brucei; test: Antitrypanosomal activity against Trypanosoma brucei Lister 427 bloodstream form at 10 uM after 72 hrs by resazurin dye-based assay relative to control; format: functional
[16] = target: CYP2C19 (Homo sapiens, UniProt P33261); test: Inhibition of human microsomal CYP2C19 expressed in baculovirus infected BTI-TN-5B1-4 cells at 10 uM incubated for 30 mins by luciferase assay relative to control; format: ADME; in short: as §3
[17] = target: T2, Pteridine reductase, putative (Trypanosoma brucei) (UniProt Q581W1); test: Inhibition of Trypanosoma brucei PTR1 at 50 uM using H2B as substrate in presence of NADPH by photometric analysis relative to control
T2 sequence (whole entry): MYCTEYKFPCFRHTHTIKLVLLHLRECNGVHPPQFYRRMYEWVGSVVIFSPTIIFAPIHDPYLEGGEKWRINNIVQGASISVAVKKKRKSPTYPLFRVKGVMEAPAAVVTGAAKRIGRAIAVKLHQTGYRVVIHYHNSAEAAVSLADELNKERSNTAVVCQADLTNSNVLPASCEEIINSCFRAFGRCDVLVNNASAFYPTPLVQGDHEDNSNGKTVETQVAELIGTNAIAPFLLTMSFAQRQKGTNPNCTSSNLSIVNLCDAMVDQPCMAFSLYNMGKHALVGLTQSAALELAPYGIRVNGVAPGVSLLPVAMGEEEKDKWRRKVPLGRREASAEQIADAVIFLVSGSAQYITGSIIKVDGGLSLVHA

[18] = Cytotoxicity against human U2OS cells assessed as viable cells at 50 uM after 72 hrs by MTT assay relative to control; format: cell-based; details: read-out: Activity
[19] = test system: A549; test: Cytotoxicity against human A549 cells assessed as growth inhibition at 10 uM after 48 hrs by CellTiter-Glo assay relative to control; values are per cent of control; details: a549, 48 h, 10 µM
[20] = target: CYP2D6 (Homo sapiens, UniProt P10635); test: Inhibition of human microsomal CYP2D6 expressed in baculovirus infected BTI-TN-5B1-4 cells at 10 uM incubated for 30 mins by luciferase assay relative to control; format: ADME; in short: as §3
[21] = target: T3, CYP1A2 (Homo sapiens, UniProt P05177); test: Inhibition of human microsomal CYP1A2 expressed in baculovirus infected BTI-TN-5B1-4 cells at 10 uM incubated for 30 mins by luciferase assay relative to control; format: ADME; in short: as §3
T3 sequence (P05177 whole entry): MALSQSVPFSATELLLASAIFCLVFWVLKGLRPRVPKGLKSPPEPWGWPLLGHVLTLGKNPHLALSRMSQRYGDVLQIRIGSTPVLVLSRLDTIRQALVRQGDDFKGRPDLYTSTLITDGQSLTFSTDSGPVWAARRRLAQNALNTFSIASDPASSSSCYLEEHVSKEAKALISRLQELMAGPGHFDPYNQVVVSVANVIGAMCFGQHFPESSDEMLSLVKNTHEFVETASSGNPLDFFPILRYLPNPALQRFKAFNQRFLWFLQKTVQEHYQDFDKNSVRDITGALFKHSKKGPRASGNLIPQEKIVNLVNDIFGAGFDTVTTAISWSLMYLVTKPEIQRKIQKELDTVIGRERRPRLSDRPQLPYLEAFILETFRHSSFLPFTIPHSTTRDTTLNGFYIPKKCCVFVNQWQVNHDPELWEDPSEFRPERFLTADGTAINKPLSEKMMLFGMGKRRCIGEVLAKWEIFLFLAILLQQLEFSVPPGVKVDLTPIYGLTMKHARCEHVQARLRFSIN

[22] = target: hERG (KCNH2) (Homo sapiens, UniProt Q12809); test: Inhibition of human ERG at 10 uM incubated for 2 hrs by fluorescence polarisation assay relative to control
[23] = Cytotoxicity against human WI38 cells assessed as growth inhibition at 10 uM after 48 hrs by CellTiter-Glo assay relative to control; values are per cent of control; details: WI38 cells
[24] = test system: Trypanosoma brucei; test: Antitrypanosomal activity against Trypanosoma brucei Lister 427 bloodstream form assessed as parasite growth inhibition at 50 uM after 72 hrs by SYBR Green assay relative to control; format: functional
[25] = Cytotoxicity against human 786-O cells assessed as inhibition of mitochondrial viability at 10 uM after 6 hrs by CMXRos staining based assay relative to control; format: cell-based, 786-0; details: read-out: INH
In short: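 Mitochondrial toxicity monitored by MitoTracker Red CMXRos uptake and high-content imaging; compound at 10 μM, triplicate.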

Cytochrome P450 2C9, sequence (P11712 whole entry): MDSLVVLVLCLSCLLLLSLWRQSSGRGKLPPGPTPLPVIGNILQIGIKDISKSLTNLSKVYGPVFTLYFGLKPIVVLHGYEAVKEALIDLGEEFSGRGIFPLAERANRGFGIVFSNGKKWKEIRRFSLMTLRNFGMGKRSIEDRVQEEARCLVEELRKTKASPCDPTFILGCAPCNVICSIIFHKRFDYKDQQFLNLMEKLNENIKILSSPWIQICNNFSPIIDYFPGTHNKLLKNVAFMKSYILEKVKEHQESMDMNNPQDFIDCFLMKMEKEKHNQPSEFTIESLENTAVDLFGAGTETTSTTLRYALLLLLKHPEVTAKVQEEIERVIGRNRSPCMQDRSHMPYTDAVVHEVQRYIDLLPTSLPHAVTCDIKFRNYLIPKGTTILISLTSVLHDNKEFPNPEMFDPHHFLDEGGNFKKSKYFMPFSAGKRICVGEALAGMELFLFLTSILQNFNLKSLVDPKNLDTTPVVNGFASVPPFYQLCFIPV
CYP2C19, sequence (P33261 whole entry): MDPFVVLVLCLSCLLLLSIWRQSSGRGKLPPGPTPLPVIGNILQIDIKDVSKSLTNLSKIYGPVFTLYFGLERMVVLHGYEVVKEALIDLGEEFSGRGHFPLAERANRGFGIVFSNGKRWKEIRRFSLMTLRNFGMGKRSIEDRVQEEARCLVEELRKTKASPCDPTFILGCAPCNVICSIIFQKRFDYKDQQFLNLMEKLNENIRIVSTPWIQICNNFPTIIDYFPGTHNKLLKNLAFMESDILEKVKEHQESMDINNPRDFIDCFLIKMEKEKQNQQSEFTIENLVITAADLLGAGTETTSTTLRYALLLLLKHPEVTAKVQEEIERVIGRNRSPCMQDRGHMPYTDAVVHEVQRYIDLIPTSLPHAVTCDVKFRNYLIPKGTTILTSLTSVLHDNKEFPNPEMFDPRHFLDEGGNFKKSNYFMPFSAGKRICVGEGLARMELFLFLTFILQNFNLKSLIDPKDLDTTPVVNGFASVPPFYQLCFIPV
CYP2D6, sequence (P10635 whole entry): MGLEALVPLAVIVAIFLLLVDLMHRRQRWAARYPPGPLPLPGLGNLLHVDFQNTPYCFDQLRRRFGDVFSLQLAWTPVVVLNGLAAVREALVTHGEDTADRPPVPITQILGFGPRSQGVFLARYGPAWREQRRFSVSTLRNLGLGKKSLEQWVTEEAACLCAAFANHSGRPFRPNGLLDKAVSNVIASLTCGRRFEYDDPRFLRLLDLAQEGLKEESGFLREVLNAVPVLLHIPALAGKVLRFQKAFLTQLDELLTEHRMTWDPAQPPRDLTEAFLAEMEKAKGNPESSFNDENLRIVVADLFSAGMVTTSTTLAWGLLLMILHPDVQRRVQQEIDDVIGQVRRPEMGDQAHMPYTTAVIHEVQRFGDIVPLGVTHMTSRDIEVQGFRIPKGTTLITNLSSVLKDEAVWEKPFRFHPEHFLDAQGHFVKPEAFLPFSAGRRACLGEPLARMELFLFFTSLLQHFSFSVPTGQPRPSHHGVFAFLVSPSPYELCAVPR
Aurora kinase B, sequence (Q96GD4 whole entry): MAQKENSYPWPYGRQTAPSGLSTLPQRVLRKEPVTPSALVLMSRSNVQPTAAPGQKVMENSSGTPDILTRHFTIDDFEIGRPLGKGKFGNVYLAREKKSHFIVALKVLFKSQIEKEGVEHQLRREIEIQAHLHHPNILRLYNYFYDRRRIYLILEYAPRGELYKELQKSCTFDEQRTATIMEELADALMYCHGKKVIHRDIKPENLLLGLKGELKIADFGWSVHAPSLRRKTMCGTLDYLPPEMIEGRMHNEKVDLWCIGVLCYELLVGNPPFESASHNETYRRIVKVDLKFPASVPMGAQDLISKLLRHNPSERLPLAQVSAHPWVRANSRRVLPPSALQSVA
CYP2C9, sequence (P11712 whole entry): as the sequence (P11712 whole entry) above
hERG (KCNH2), sequence (Q12809 whole entry): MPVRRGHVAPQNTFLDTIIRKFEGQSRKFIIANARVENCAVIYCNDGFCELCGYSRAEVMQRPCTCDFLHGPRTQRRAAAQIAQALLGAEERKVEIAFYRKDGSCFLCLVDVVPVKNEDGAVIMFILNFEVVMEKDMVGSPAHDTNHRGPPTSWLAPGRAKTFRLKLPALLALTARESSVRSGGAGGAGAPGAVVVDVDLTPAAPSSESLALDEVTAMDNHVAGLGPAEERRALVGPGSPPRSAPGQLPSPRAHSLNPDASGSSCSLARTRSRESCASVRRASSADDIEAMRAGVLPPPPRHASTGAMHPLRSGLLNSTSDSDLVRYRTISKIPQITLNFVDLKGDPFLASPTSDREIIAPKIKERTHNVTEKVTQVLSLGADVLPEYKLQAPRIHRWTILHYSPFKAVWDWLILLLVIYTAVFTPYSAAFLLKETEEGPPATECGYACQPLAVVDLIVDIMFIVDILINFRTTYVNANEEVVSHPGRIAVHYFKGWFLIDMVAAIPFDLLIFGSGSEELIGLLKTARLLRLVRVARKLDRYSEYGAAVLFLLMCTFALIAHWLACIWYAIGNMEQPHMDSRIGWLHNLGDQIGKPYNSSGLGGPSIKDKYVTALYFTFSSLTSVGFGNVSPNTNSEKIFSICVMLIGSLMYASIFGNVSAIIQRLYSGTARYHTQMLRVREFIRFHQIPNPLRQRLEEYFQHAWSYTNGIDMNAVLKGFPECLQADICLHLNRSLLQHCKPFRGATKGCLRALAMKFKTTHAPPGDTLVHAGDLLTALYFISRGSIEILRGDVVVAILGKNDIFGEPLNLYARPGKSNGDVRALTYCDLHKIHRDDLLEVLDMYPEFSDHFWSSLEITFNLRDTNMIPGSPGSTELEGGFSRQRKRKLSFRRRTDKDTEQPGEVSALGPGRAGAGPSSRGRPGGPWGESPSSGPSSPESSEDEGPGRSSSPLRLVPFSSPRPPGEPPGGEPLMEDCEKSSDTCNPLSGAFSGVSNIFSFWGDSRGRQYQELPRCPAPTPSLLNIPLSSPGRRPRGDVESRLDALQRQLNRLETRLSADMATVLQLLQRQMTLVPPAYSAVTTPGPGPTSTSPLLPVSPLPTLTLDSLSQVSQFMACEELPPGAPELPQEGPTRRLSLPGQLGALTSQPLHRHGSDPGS
CYP3A4, sequence (P08684 whole entry): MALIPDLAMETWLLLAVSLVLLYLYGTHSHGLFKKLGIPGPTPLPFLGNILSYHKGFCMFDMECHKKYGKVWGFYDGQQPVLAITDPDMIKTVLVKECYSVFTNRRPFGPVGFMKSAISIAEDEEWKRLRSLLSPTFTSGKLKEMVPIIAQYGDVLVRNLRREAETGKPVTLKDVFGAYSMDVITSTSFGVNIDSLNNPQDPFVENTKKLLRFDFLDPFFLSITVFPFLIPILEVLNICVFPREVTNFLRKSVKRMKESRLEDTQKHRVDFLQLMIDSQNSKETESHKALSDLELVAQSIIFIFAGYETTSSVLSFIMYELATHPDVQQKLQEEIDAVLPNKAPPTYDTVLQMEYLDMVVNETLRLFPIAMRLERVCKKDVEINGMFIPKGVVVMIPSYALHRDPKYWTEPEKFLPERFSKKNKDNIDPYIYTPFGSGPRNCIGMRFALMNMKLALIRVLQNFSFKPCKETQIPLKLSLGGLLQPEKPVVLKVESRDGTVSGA

SMILES: N=C(N)c1ccc(OCCCCCOc2ccc(C(=N)N)cc2)cc1 [PENTAMIDINE]
CC50 at 72 h [1]: 10 µM

EC50 [2]: 0.2 µM
IC50 [3]: > 100 µM
EC50 [4]: 1.14 µM
SMILES: C[C@@H]1[C@H](O)[C@@H](C)/C=C/C=C/C=C/C=C/C=C/C=C/C=C/[C@H](O[C@@H]2O[C@H](C)[C@@H](O)[C@H](N)[C@@H]2O)C[C@@H]2O[C@](O)(C[C@@H](O)C[C@@H](O)[C@H](O)CC[C@@H](O)C[C@@H](O)CC(=O)O[C@H]1C)C[C@H](O)[C@H]2C(=O)O [AMPHOTERICIN B]
CC50 at 72 h [1]: 16.9 µM

EC50 [2]: 2.51 to 2.8 µM
IC50 [3]: > 100 µM
EC50 [4]: 1.29 µM
SMILES: CCCCCCCCCCCCCCCCOP(=O)([O-])OCC[N+](C)(C)C [MILTEFOSINE]
CC50 at 72 h [5]: 11.5 µM
CC50 at 72 h [1]: 15 µM

inhibition at 0.5 h, 10 µM [6]: -4.92%
inhibition at 0.75 h, 10 µM [7]: -22.8%
inhibition [10]: 10.6%
inhibition at 0.5 h, 10 µM [12]: -13.9%
inhibition at 0.5 h, 10 µM [16]: -40.6%
inhibition [17]: 14.8%
inhibition at 0.5 h, 10 µM [20]: -2.93%
inhibition at 0.5 h, 10 µM [21]: 61.6%
SMILES: NC(=S)N/N=C/c1ccccc1[N+](=O)[O-]
PF [8]: 1.13
inhibition of growth at 50 µM [9]: 30.6%
inhibition of growth at 50 µM [11]: 27.4%
Activity [13]: 29.17%
viability at 72 h, 100 µM [14]: 59.7%
Activity [15]: 1.5%
viability at 72 h, 50 µM [18]: 20.4%
cell growth (% of control) [19]: 158.95%
inhibition at 2 h, 10 µM [22]: -1.03%
cell growth (% of control) at 48 h, 10 µM [23]: 120%
growth inhibition (GI) [24]: inactive
cytotoxicity at 6 h, 10 µM [25]: -3.98%
